This note sets out measurements from ChEMBL document CHEMBL4673180, “Synthesis of quinone imine and sulphur-containing compounds with antitumor and trypanocidal activities: redox and biological implications” (RSC Med Chem, 2020).

pIC50: −log10 of the molar value. Bounds are passed on as bounds.

Series [1] is described as follows: Selectivity index, ratio of IC50 for mouse L929 cells to IC50 for human NCI-H460 cells after 72 hrs by MTT assay. As to conditions: L929 cells versus NCI-H460 cells, read-out: Ratio IC50. It counts as toxicity. The gist of the method:
(§1)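 Both cell types were kept in medium with 10% FBS, 2 mM L-glutamine and penicillin/streptomycin at 37 °C, 5% CO2. Seeding was 0.7 × 10^5 cells per well for HCT-116, 0.1 × 10^6 for the other lines. Cells got compound in DMSO (0.1% final) for 72 h, then 0.5 mg/mL MTT for 3 h, with formazan read at 550 nm. IC50 came from nonlinear regression over three independent experiments in triplicate. SI is the L929 IC50 divided by the cancer-line IC50.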
A general note: Tetrazolium assays rely on reduction of a dye to a coloured formazan, in cell work by metabolically active cells.

Series [2] can be described thus: Selectivity index, ratio of IC50 for mouse L929 cells to IC50 for human PC3 cells after 72 hrs by MTT assay. The series is classed as toxicity. As to conditions: L929 cells versus PC3 cells, read-out: Ratio IC50. In outline: as §1
A short description of series [3]: Selectivity index, ratio of LC50 for cytotoxicity against albino Swiss mouse peritoneal macrophages to IC50 for Antitrypanosomal activity against Trypanosoma cruzi Y strain bloodstream trypomastigotes assessed as lysis of parasite in presence of 5 % mouse blood. The series is classed as toxicity. The gist of the method:
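Y-strain bloodstream trypomastigotes came from infected albino mice at peak parasitaemia and were purified by differential centrifugation. They were resuspended at 10^7/mL in RPMI with 10% mouse blood and mixed 1:1 with compound at twice the final concentration (DMSO ≤0.4%). Incubation was 24 h at 4 °C (5% blood per footnote).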

A short description of series [4]: Cytotoxicity against human Lucena1 cells assessed as reduction in cell viability after 72 hrs by MTT assay. It counts as functional, cell-based. As to conditions: Lucena 1, 72 h. In outline:
(§2)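 Cells were grown in medium with 10% FBS, 2 mM L-glutamine, penicillin and streptomycin at 37 °C, 5% CO2. Seeding per well was 0.1 × 10^6 for leukaemia, PC3, L929 and NCI-H460, and 0.7 × 10^5 for HCT-116. Compounds in DMSO (0.1% final) were applied for 72 h. MTT (0.5 mg/mL) was added for 3 h, formazan dissolved in DMSO, and absorbance read at 550 nm. IC50 by nonlinear regression; three independent experiments in triplicate.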

The nature of series [5]: Selectivity index, ratio of IC50 for mouse L929 cells to IC50 for human HCT116 cells after 72 hrs by MTT assay. The conditions noted are these: L929 cells versus HCT116 cells, read-out: Ratio IC50. It counts as toxicity. In outline:
as §1

A further series concerns NCI-H460. Description: Cytotoxicity against human NCI-H460 cells assessed as reduction in cell viability after 72 hrs by MTT assay. The series is classed as functional, cell-based. The conditions noted are these: NCI-H460, 72 h. In outline: (§3)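 Cells were grown in medium with 10% FBS, 2 mM L-glutamine, penicillin and streptomycin at 37 °C, 5% CO2. Compounds in DMSO (0.1% final) were applied for 72 h. MTT (0.5 mg/mL) was added for 3 h, formazan dissolved in DMSO, and absorbance read at 550 nm. IC50 by nonlinear regression; three independent experiments in triplicate.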

Series [6] in a line: Selectivity index, ratio of LC50 for cytotoxicity against albino Swiss mouse peritoneal macrophages to IC50 for Antitrypanosomal activity against Trypanosoma cruzi Y strain bloodstream trypomastigotes assessed as lysis of parasite in absence of mouse blood. The series is classed as toxicity. In outline:
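Y-strain bloodstream trypomastigotes came from infected albino mice at peak parasitaemia and were purified by differential centrifugation into RPMI. They were exposed 24 h at 37 °C without blood to compound (DMSO ≤0.4%).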

For a further series, the system named is L929. Description: Cytotoxicity against mouse L929 cells assessed as reduction in cell viability after 72 hrs by MTT assay. The conditions noted are these: L929, 72 h. It counts as cell-based. In outline:
as §2

For the next series, the system named is HL-60. Description: Cytotoxicity against human HL-60 cells assessed as reduction in cell viability after 72 hrs by MTT assay. The series is classed as functional, cell-based. The conditions noted are these: HL-60, 72 h. The gist of the method: as §3
The test system of a further series is K562. The series can be described thus: Cytotoxicity against human K562 cells assessed as reduction in cell viability after 72 hrs by MTT assay. It counts as functional, cell-based. As to conditions: K562, 72 h. The gist of the method: as §2
The test system of series [7] is Trypanosoma cruzi. Description: Antitrypanosomal activity against Trypanosoma cruzi Y strain bloodstream trypomastigotes assessed as lysis of parasite in presence of 5 % mouse blood incubated for 24 hrs by Neubauer chamber method. The series is classed as functional, organism-based. In outline:
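Y strain bloodstream trypomastigotes came from infected albino mice at peak parasitaemia, purified by differential centrifugation, in RPMI at 10^7 cells/mL with 10% mouse blood. They were mixed 1:1 with compound at twice the final concentration (5% blood final), 24 h at 4 °C, with DMSO ≤0.4% final. Neubauer chamber counting; IC50 is 50% lysis; at least three independent experiments.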

The next series deals with PC-3. The series can be described thus: Cytotoxicity against human PC-3 cells assessed as reduction in cell viability after 72 hrs by MTT assay. As to conditions: PC-3, 72 h. It counts as functional, cell-based. In outline:
as §2

Series [8] is described as follows: Selectivity index, ratio of IC50 for mouse L929 cells to IC50 for human K-562 cells after 72 hrs by MTT assay. The series is classed as toxicity. The conditions noted are these: L929 cells versus K-562 cells, read-out: Ratio IC50. In outline: as §1
Series [9] in a line: Selectivity index, ratio of IC50 for mouse L929 cells to IC50 for human HL-60cells after 72 hrs by MTT assay. It counts as toxicity. The conditions noted are these: L929 cells versus HL-60 cells, read-out: Ratio IC50. In outline:
as §1

In series [10] the test system is Trypanosoma cruzi. The series can be described thus: Antitrypanosomal activity against Trypanosoma cruzi Y strain bloodstream trypomastigotes assessed as lysis of parasite in absence of mouse blood incubated for 24 hrs by Neubauer chamber method. The series is classed as functional, organism-based. In outline: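 T. cruzi Y strain bloodstream trypomastigotes came from infected albino mice at peak parasitaemia and were purified by differential centrifugation. They were exposed to compounds for 24 h at 37 °C without blood. Parasites were counted in a Neubauer chamber, and IC50 is the concentration lysing 50% of parasites. Values are mean ± SD of at least three independent experiments.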

Another series deals with HCT-116. The series can be described thus: Cytotoxicity against human HCT-116 cells assessed as reduction in cell viability after 72 hrs by MTT assay. The series is classed as functional, cell-based. The conditions noted are these: HCT-116, 72 h. In outline: as §2
Series [11] is described as follows: Selectivity index, ratio of IC50 for mouse L929 cells to IC50 for human Lucena1 cells after 72 hrs by MTT assay. In outline: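 Selectivity index is the ratio of IC50 in murine L929 fibroblasts to IC50 in Lucena 1 cells, each measured by 72 h MTT assay (absorbance 550 nm). IC50 values came from nonlinear regression of three independent experiments in triplicate.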

Series [12] is described as follows: Cytotoxicity against albino Swiss mouse peritoneal macrophages assessed as reduction in cell viability incubated for 24 hrs by Presto blue assay. It counts as tissue-based, Macrophage. As to conditions: read-out: LC50. In outline: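 Primary peritoneal macrophages from Albino Swiss mice were seeded at 2.5 × 10^4 cells per well in RPMI-1640 (pH 7.2, 10% FBS, 2 mM glutamine) and grown 24 h at 37 °C. They were then treated 24 h at 37 °C with compound from DMSO stock (final DMSO ≤0.4%).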

What is called pIC50 is the IC50 on a negative log10 scale, so that one unit is a factor of ten. For `Cc1ccc(SC2=CC(=O)C(=O)c3ccccc32)cc1`, the selectivity ratio at 72 h amounted to 0.8 in series [1]; 0.8 in [2]; 1.3 in series [5]; 1.8 in [8]; 6.6 in [9]. Also, the selectivity ratio in series [3] came out at 0.92; in series [6] it was 23.9. In addition, the pIC50 was 4.89 in series [4]; under 4.70 with NCI-H460; under 4.70 in the series on L929; 5.38 in the series on HL-60; 4.83 in the series with K562; 4.05 in the series on Trypanosoma cruzi [7]. Moreover, the pIC50 with PC-3 is under 4.70; in the series with Trypanosoma cruzi [10], 5.47; with HCT-116, under 4.70. Moreover, in series [11], the “Ratio IC50” value was 2.1. In series [12], the CC50 at 24 h is 81.4 µM.

Turning to `Cc1ccc(S(=O)(=O)n2cc(COC3=C/C(=N\c4ccc(F)cc4)c4ccccc4C3=O)nn2)cc1`, the selectivity ratio at 72 h in series [1] amounted to 2.7; in series [2], 9.8; in [5], 3.5; in [8] it was 2.6; in series [9], 2.6. The selectivity ratio in series [3] is over 18.6. Also, the pIC50 was 5.18 in series [4]; 5.13 with NCI-H460; under 4.70 with L929; 5.12 with HL-60; 5.11 with K562; under 3.30 in the series with Trypanosoma cruzi [7]. Also, the pIC50 was 5.69 in the series with PC-3 and 5.24 in the series on HCT-116. In series [11], the “Ratio IC50” value worked out at 3. In addition, the CC50 at 24 h in [12] turned out to be 26.9 µM.

Regarding `Cc1ccc(/N=C2\C=C(OCc3cn(S(=O)(=O)c4ccc(C)cc4)nn3)C(=O)c3ccccc32)cc1`, the selectivity ratio at 72 h in series [1] came to 2.2; in [2] it was 6.7; in series [5], 4.9; in series [8], 2.9; in series [9], 3.3. The selectivity ratio in series [3] was over 5.65. The pIC50 is 5.84 in series [4]; 5.10 with NCI-H460; 4.75 with L929; 5.27 in the series on HL-60; 5.21 in the series with K562; under 3.30 in the series on Trypanosoma cruzi [7]. Further, the pIC50 in the series with PC-3 was 5.58; in the series on HCT-116 it was 5.44. Further, the “Ratio IC50” value in series [11] amounted to 12.3. For the same compound, in series [12], the CC50 at 24 h was 88.5 µM.

Consider `COc1ccc(/N=C2\C=C(OCc3cn(S(=O)(=O)c4ccc(C)cc4)nn3)C(=O)c3ccccc32)cc1`, for which the selectivity ratio at 72 h in series [1] was 2.6; in [2], 1; in series [5], 2.9; in series [8], 1; in series [9], 3.3. Also, in series [3], the selectivity ratio is over 11.3. The negative logarithm of the IC50 (pIC50) in series [4] is 5.34; in the series on NCI-H460 it was 5.08; in the series on L929 it was under 4.70; with HL-60, 5.16; in the series on K562, under 4.70; with Trypanosoma cruzi [7] it was under 3.30. Also, the results for the pIC50 in the series with PC-3 and with HCT-116 were under 4.70 and 5.13, respectively. Further, in series [11], the “Ratio IC50” value was found to be 5.4. In series [12], the CC50 at 24 h is 44.3 µM.

Regarding `Cc1ccc(S(=O)(=O)n2cc(COC3=C/C(=N\c4ccccc4)c4ccccc4C3=O)nn2)cc1`, the selectivity ratio at 72 h in series [1] stood at 2.9; in [2] it was 1; in series [5], 3.8; in [8] it was 1.7; in series [9], 3.1. For the same compound, in [3], the selectivity ratio is over 6.19. Besides, the pIC50 in series [4] was 5.44; in the series on NCI-H460 it was 5.14; in the series with L929, under 4.70; with HL-60 it was 5.17; in the series with K562 it was 4.91; in the series with Trypanosoma cruzi [7], under 3.30. Also, the pIC50 was under 4.70 in the series on PC-3 and 5.27 in the series on HCT-116. For the same compound, in [11], the “Ratio IC50” value amounted to 5.6. The CC50 at 24 h in [12] amounted to 80.8 µM.

As to `COc1ccc(SC2=CC(=O)C(=O)c3ccccc32)cc1`, the selectivity ratio at 72 h in series [1] came out at 1; in [2], 1; in series [5], 1; in series [8], 2.5; in [9], 3.6. The selectivity ratio is 0.37 in series [3] and 10.6 in series [6]. The pIC50 in series [4] is under 4.70; in the series on NCI-H460, under 4.70; in the series on L929, under 4.70; in the series on HL-60 it was 5.03; with K562, 4.88; in the series with Trypanosoma cruzi [7], 3.95. The pIC50 was under 4.70 in the series with PC-3, 5.41 in the series with Trypanosoma cruzi [10] and under 4.70 with HCT-116. Besides, the “Ratio IC50” value in series [11] is given as 1. The CC50 at 24 h in series [12] was found to be 41.5 µM.

With `O=C(Cn1ccnc1[N+](=O)[O-])NCc1ccccc1` [BENZNIDAZOLE], the selectivity ratio in series [3] was over 38.6; in [6], over 413. Moreover, the pIC50 with Trypanosoma cruzi [10] is 5.01. Besides, the CC50 at 24 h in series [12] was over 4000 µM.

`Cc1cccc(SC2=CC(=O)C(=O)c3ccccc32)c1`: the selectivity ratio at 72 h in series [1] is 1; in series [2], 1; in series [5] it was 1.8; in series [8], 2.2; in series [9], 6.6. Moreover, the results for the selectivity ratio in series [3] and in [6] were 1.03 and 14.6, respectively. Also, the pIC50 is 4.90 in series [4]; under 4.70 in the series with NCI-H460; under 4.70 in the series on L929; 5.27 with HL-60; 4.79 in the series with K562; 4.18 in the series on Trypanosoma cruzi [7]. Moreover, the pIC50 is under 4.70 with PC-3, 5.34 in the series on Trypanosoma cruzi [10] and 4.71 in the series on HCT-116. The “Ratio IC50” value in series [11] amounted to 2.8. In addition, the CC50 at 24 h in [12] amounted to 67.3 µM.
